Most compounds without a hit are left out; they make up all but 3% or so of the library.
S1P3 ag: human S1P3 receptor agonists, primary screen, cell-based, primary and confirmation, NFAT-BLA reporter; Sphingosine 1-phosphate receptor 3 (Homo sapiens), Q99500; S1P3 NFAT-BLA reporter cells, agonism, FRET ratio; relative to 1 µM S1P, basal subtracted; activation, % at 4.5 µM; actives 0.1% (n = 60,000); AID 373, 2006;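 active means activation above the screen-wide mean plus 3 SD, cut at about 4.5% in these data, passing the limit was not always enough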
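Assay system: stable CHO line with human S1P3, Gα16, NFAT-BLA reporter; Detection: FRET β-lactamase substrate fluorescence, excitation 405 nm, 460/535 nm emission ratio, background-subtracted; Read-out: percent activation versus median 1 µM S1P response, basal-subtracted, per plate; Incubation: cells plated overnight, compound 4 h 37 °C, substrate 2 h RT.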
5-HT1A blocker: human 5-HT1a receptor antagonists, primary screen, cell-based, CHO, Ga15 NFAT-bla reporter. AID 612, 2007. inhibition, % at 10 µM. 5-hydroxytryptamine receptor 1A (Homo sapiens), P08908. actives 0.68% (n = 62,000). CHO 5-HT1a Ga15 NFAT-bla reporter, antagonist mode;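 active means inhibition above the mean of all tested compounds plus 3 SD, cut at about 43% in these data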;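 further: receptor stimulated by 5-CT agonist at 100 nM near EC80; beta-lactamase reporter measured by ratiometric fluorescence of a cleavable substrate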
Target sequence (P08908 whole entry, looked up): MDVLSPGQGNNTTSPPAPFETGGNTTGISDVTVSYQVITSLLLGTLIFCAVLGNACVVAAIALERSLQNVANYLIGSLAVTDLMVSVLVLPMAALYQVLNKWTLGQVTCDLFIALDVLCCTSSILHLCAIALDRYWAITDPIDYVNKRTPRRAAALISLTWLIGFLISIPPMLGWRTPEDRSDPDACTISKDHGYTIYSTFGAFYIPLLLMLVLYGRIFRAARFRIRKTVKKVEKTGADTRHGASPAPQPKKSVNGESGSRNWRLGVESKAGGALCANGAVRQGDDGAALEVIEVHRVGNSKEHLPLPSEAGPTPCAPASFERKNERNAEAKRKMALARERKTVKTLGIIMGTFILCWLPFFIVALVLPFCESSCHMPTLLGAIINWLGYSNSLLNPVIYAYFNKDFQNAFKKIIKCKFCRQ
5HT1a ag: human 5-HT1a receptor agonists, primary screen, cell-based, CHO, Ga15 NFAT-bla reporter | 5-hydroxytryptamine receptor 1A (Homo sapiens), P08908 | CHO 5-HT1a Ga15 NFAT-bla reporter, FRET ratio; 0% basal, 100% maximal reference agonist | activation, % at 10 µM | actives 0.56% (n = 65,000);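 active means activation above the screen-wide mean activation plus 3 SD, cut at about 19% in these data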
HTR1E agonist: 5-HT1E receptor agonists, primary screen, cell-based, HTS; 5-hydroxytryptamine receptor 1E (Homo sapiens), P28566; actives 0.69% (n = 65,000); CHO 5-HT1E Ga15 NFAT-bla reporter, FRET; 0% DMSO wells, 100% control agonist wells; activation, % at 6 µM;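 active means activation above a set limit, the screen-wide mean activation plus 3 SD, cut at about 8.5% in these data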
5HT1E antag: 5-HT1E receptor antagonists, primary screen, cell-based, HTS; CHO 5-HT1E Ga15 NFAT-bla reporter, FRET, antagonist; inhibition, % at 6 µM; actives 0.99% (n = 65,000);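 active means inhibition above a set limit, the mean inhibition across every tested compound plus 3 SD, cut at about 29% in these data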;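 further: signal is the 460 over 535 nm emission ratio of beta-lactamase substrate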
S1P1 ag-PAM: S1P1 agonists and agonism potentiators, primary screen, cell-based, primary and confirmation screens, CRE-bla reporter. Sphingosine 1-phosphate receptor 1 (Homo sapiens), P21453. S1P1 CRE-bla cells, forskolin, beta-lactamase FRET, potentiator mode; S1P1 agonist co-added at EC20, 2 nM; 100% = saturating reference agonist, 0% = basal. activation, % at 9.5 µM. actives 0.57% (n = 56,000). AID 449, 2006;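 active means activation above a cutoff set at the mean activation of all tested compounds plus 3 SD, cut at about 54% in these data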;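 further: forskolin at 4 µM as EC80 and the EC20 agonist is SEW2871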
A number is an active result; – = inactive; · = no result shown.

SMILES | S1P3 ag | 5-HT1A blocker | 5HT1a ag | HTR1E agonist | 5HT1E antag | S1P1 ag-PAM
COc1cc2c(cc1OC)C1=C(C#N)CCC(=O)N1CC2 | – | – | – | – | 49 | ·
CCOC(=O)N1CCN(C(=O)c2ccc3c(=O)n(CCc4ccccc4)c(=O)[nH]c3c2)CC1 | · | – | – | – | – | ·
CN1C(=O)CC(N2CCN(CCN=CC3=C(O)CC(C)(C)CC3=O)CC2)C1=O (configuration not stated) | – | 54.8 | – | – | – | –
CCCCn1nnnc1SCC(=O)c1ccc(C)c(C)c1 | – | – | – | – | – | 84
COc1ccccc1-c1nnc(Nc2nc3c(OC)cccc3s2)o1 | – | 51.1 | – | – | 52.9 | –
CC(c1ccccc1)C(CC(=O)O)C(=O)NC1CCCCC1 (configuration not stated) | – | – | – | – | – | –
CCOCC(=O)N1CCc2ccccc21 | – | – | 24 | – | – | –
COCCCNC(=O)CCn1c(=O)c2ccccc2n(CC(=O)Nc2c(C)cccc2C)c1=O | – | – | – | – | – | –
CCOc1ccc(-c2nc(-c3ccccc3C)no2)cc1 | – | – | – | – | – | 109.5
CCCCn1nnnc1SCC(=O)Nc1cccc(C)n1 | – | – | – | – | – | –
CCCCP(=O)(CCCC)c1ccccc1C(=O)O | – | – | 252.4 | – | – | –
COc1cccc2sc(Nc3nnc(-c4ccccc4Cl)o3)nc12 | – | 64.0 | – | – | – | –
CCCCN(C)CCCNC(=O)Cn1c(=O)sc2ccccc21 | · | – | – | 69.7 | – | ·
CCC(C)NC(=O)COc1ccc(S(=O)(=O)N2CCOCC2)cc1 (configuration not stated) | – | – | – | – | – | –
OCCN1CCN(CCCN2c3ccccc3Sc3ccc(Cl)cc32)CC1 | – | · | – | – | – | –
COc1ccc(CNc2nc(-c3cccnc3)nn2C(=O)c2cccs2)cc1 | – | – | – | – | 31.0 | –
COc1ccc(NC(=O)c2cc(-c3ccccc3OC)on2)cc1 | – | – | – | – | – | –
CC(C)CC(C(=O)NCc1ccccn1)N1C(=O)c2ccccc2C1=O (configuration not stated) | – | – | – | – | – | –
CCCS(=O)(=O)N1CCCC(C(=O)N2CCOCC2)C1 (configuration not stated) | – | – | – | – | – | –
COC(=O)Cn1ncn2c(cc3oc(C)cc32)c1=O | – | – | – | – | – | –
CCOc1ccccc1-n1c(SCC(N)=O)nnc1-c1ccccc1 | – | – | – | – | – | –
O=C1C(=O)N(CCCn2ccnc2)C(c2cccnc2)/C1=C(/O)c1ccc(Cl)cc1 (configuration not stated) | – | – | – | – | – | –
N#Cc1c(NC(=O)CCC(=O)O)sc2c1CCCC2 | – | · | – | – | – | –
COCc1cc(CN2CCCC2)c(O)c2ncccc12 | – | – | – | – | – | –
N#Cc1cc2c(=O)n3ccccc3nc2n(CCN2CCOCC2)c1=O | – | – | – | 28.4 | – | –
SMILES | S1P3 ag | 5-HT1A blocker | 5HT1a ag | HTR1E agonist | 5HT1E antag | S1P1 ag-PAM
COc1ccc(-c2csc3nc(C)n(-n4cccc4)c(=O)c23)cc1OC | – | – | – | – | – | –
Cc1nn(C)c(C)c1S(=O)(=O)N1CCCC(C(=O)NCC2COc3ccccc3O2)C1 (configuration not stated) | – | – | – | – | – | –
COCCOC(=O)C1=C(C)N=C2SCCC(=O)N2C1c1cc(Br)ccc1OC (configuration not stated) | – | – | – | – | – | –
O=C(O)C1CCCN1S(=O)(=O)c1ccc2ccccc2c1 (configuration not stated) | · | – | – | – | – | ·
Cn1cccc1C(=O)NS(=O)(=O)c1ccccc1Cl | – | – | 25 | – | – | –
CCOc1ccccc1N1CCN(C(=O)c2ccncc2)CC1 | – | – | – | – | – | –
Cc1cccc(NC(=O)C2CCCN(c3nc(C)cc(C)n3)C2)c1 (configuration not stated) | – | – | – | 13.2 | – | –
Oc1ccc(COCc2ccccc2)c2cccnc12 | – | – | – | – | 47.3 | –
COc1cccc(-c2nnc(SCC(=O)OC(C)C)n2Cc2ccco2)c1 | – | – | – | – | – | –
Cc1ccccc1S(=O)(=O)Cc1ccc(C(=O)N2CCN(c3cccc(C)c3C)CC2)o1 | – | – | – | 32 | – | –
Clc1ccc(CSc2nnc(-c3ccncc3)o2)c(Cl)c1 | – | – | – | – | – | 76
O=C(N1CCCC1)N1CCN(c2ncnc3c(-c4ccc(Cl)cc4)nsc23)CC1 | – | – | – | – | – | –
CCOc1ccc(S(=O)(=O)Nc2cc(OC)ccc2OC)cc1 | – | 52 | – | – | 65 | –
CCCSC1=C(C#N)C(c2ccc(OC)cc2)C2=C(CC(C)(C)CC2=O)N1 (configuration not stated) | – | · | – | – | 49.8 | –
O=C(NCCCn1ccnc1)c1ccco1 | – | – | 20.1 | – | – | –
Cc1cccc2cc(COC(=O)C3CCCCC3)c(=O)[nH]c12 | – | – | – | – | – | –
O=C1CCCN1CCCNc1ncnc2c1[nH]c1ccc(Cl)cc12 | – | – | – | – | 34.7 | –
c1ccc(Cn2nnnc2C(c2cccs2)N2CCc3ccccc3C2)cc1 (configuration not stated) | – | 52.5 | – | – | – | –
CN1CCN(CC(=O)Nc2nc(-c3ccccc3)cs2)CC1 | – | · | – | – | – | –
CC1Cc2cc(-c3csc(NC(=O)Cc4cccs4)n3)ccc2N1S(C)(=O)=O (configuration not stated) | – | – | – | – | – | 57
CCSCCOC(=O)C1=C(C)NC(=O)NC1c1ccc2c(c1)OCO2 (configuration not stated) | – | – | 200 | – | – | –
Oc1c(CN2CCN(c3ccccn3)CC2)cc(Cl)c2cccnc12 | – | 54.0 | – | – | 54.5 | –
COc1ccc(Cl)cc1NC(=O)CCN1CCN(c2ccccc2C)CC1 | · | – | – | – | – | ·
c1ccc2c(c1)CCOC2CNCCCN1CCCCC1 (configuration not stated) | – | · | – | – | – | –
CCOC(=O)N1CCN(C2=Nc3cccc4cccc2c34)CC1 | – | – | 70.7 | – | – | –
CCn1c(COc2cccc3ccccc23)nnc1SCC(N)=O | – | – | – | – | – | –

High-throughput results deposited in PubChem by The Scripps Research Institute Molecular Screening Center.
